We go through 14 molecules from ChEMBL document CHEMBL1152936, “Human sialidase inhibitors: design, synthesis, and biological evaluation of 4-acetamido-5-acylamido-2-fluoro benzoic acids” (Bioorg Med Chem, 2009).

The source made the active and inactive calls. The calls are words filed in the database; no cut-off is given here.

The target in experiment [1] is Sialidase-1 (Homo sapiens) (UniProt Q99519). Description: Inhibition of human NEU1 transiently transfected in HEK293 cells at 1 mM by fluorimetric analysis. The format is cell-based. The procedure, abridged:
(§1)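 Enzyme source was the crude supernatant of homogenates from HEK-293 cells transiently transfected with a full-length human sialidase cDNA plasmid. The reaction contained 10–20 nmol substrate (4MU-Neu5Ac) as bound sialic acid, 0.2 mg BSA, sodium acetate pH 4.6 and 0.2 mg Triton X-100. It was incubated at 37 °C for 10–30 min, and released sialic acid was quantified. Inhibitors were tested at 1 mM and reported as percent inhibition.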

Experiment [2] deals with T1, Sialidase-3 (Homo sapiens) (UniProt Q9UQ49).
T1 sequence (whole entry): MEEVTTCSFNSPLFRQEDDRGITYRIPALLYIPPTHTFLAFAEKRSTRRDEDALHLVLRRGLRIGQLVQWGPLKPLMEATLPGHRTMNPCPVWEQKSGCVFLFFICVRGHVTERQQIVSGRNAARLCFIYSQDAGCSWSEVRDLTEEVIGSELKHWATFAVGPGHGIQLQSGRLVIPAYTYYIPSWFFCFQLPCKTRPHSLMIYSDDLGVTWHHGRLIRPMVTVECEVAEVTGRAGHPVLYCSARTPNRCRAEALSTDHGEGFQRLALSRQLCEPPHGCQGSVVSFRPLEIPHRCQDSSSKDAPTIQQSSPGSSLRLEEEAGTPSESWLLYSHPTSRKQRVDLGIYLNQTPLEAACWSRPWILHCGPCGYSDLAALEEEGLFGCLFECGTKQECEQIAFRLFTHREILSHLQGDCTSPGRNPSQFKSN
Description: Inhibition of human NEU3 transiently transfected in HEK293 cells at 1 mM by fluorimetric analysis. It counts as cell-based. Summed up:
as §1

Experiment [3] concerns the target T2, Sialidase-4 (Homo sapiens) (UniProt Q8WWR8).
T2 sequence (whole entry): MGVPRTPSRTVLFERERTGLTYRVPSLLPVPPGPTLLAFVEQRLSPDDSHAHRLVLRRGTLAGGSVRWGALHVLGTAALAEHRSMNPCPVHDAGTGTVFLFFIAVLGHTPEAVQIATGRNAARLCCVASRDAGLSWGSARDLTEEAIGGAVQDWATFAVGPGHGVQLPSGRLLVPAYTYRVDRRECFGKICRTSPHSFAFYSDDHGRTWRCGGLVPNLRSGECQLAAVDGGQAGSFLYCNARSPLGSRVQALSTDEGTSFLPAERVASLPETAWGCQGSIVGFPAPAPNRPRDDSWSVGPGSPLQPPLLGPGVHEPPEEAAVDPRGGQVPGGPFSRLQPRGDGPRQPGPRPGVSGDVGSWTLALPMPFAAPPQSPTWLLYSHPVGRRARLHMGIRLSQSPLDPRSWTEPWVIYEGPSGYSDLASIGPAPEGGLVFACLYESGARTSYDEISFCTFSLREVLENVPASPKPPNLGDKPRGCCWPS
Description: Inhibition of human NEU4 transiently transfected in HEK293 cells at 1 mM by fluorimetric analysis. The format is cell-based. Summed up:
as §1

The target in experiment [4] is T3, Sialidase-3 (Homo sapiens, UniProt Q9UQ49).
T3 sequence (Q9UQ49 whole entry): T1 sequence (whole entry)
Description: Inhibition of human NEU3 transiently transfected in HEK293 cells by fluorimetric analysis. The format is cell-based. Summed up:
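The sialidase was the crude supernatant of homogenized HEK-293 cells transiently transfected with full-length human NEU3 cDNA. The mixture held 10–20 nmol 4MU-Neu5Ac as bound sialic acid, 0.2 mg BSA, sodium acetate pH 4.6 and 0.2 mg Triton X-100, run at 37 °C for 10–30 min. Released sialic acid was measured, and IC50 came from nonlinear regression of concentration–inhibition curves.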

The next experiment deals with T4, Sialidase-4 (Homo sapiens, UniProt Q8WWR8).
T4 sequence (Q8WWR8 whole entry): T2 sequence (whole entry)
Description: Inhibition of human NEU4 transiently transfected in HEK293 cells by fluorimetric analysis.

In experiment [5] the target is T3, Sialidase-3. Description: Inhibition of human NEU3 transiently transfected in HEK293T cells by fluorimetric high-performance liquid chromatography. It counts as cell-based, HEK-293T. Summed up: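 Crude supernatant of homogenates from HEK-293 cells transiently transfected with full-length human sialidase cDNA. Reaction: 10–20 nmol substrate as bound sialic acid, 0.2 mg BSA, sodium acetate pH 4.6, 0.2 mg Triton X-100.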

Turning to `CC(=O)Nc1cc(F)c(C(=O)O)cc1NC(=O)C1CC1`, the inhibition entry in experiment [1], in experiment [2] and in experiment [3] was “inactive” each time.

As to `CCCCC(=O)Nc1cc(C(=O)O)c(F)cc1NC(C)=O`, in experiment [1], the inhibition (in general, the change of the read-out against control, counted positive when it falls) was “inactive”. In addition, the inhibition in experiment [2] was 13%; in experiment [3] it was under 5%.

In the case of `CC(=O)Nc1cc(F)c(C(=O)O)cc1NC(=O)C(C)C`, the inhibition entry in experiment [1] and in experiment [2] was “inactive” in each case. The molecule also returned an inhibition in experiment [3] of 11%.

Turning to `CC(=O)Nc1cc(F)c(C(=O)O)cc1NC(=O)c1ccc2ccccc2c1`, the inhibition result in experiment [1] was “inactive”. Moreover, the inhibition in experiment [2] stood at 8%; in experiment [3], 10%.

For the molecule `CC(=O)Nc1cc(F)c(C(=O)O)cc1NC(=O)C1CCCCC1`, the inhibition result in experiment [1] and in experiment [2] was “inactive” each time. The same molecule came in with an inhibition in experiment [3] of 6%.

Regarding `CCCC(=O)Nc1cc(C(=O)O)c(F)cc1NC(C)=O`, the inhibition result in experiment [1] and in experiment [2] was “inactive” in each case. The molecule also returned an inhibition in experiment [3] of under 5%.

As for `CCC(C)C(=O)Nc1cc(C(=O)O)c(F)cc1NC(C)=O` (stereo unspecified), the inhibition result in experiment [1], in experiment [2] and in experiment [3] was “inactive” in each case.

In the case of `CC(=O)Nc1cc(F)c(C(=O)O)cc1NC(=O)C(C)(C)C`, the inhibition entry in experiment [1] and in experiment [2] was “inactive” in each case. Moreover, the inhibition in experiment [3] was under 5%.

On to `CC(=O)Nc1cc(F)c(C(=O)O)cc1NC(=O)C1CCCC1`, for which the inhibition entry in experiment [1], in experiment [2] and in experiment [3] was “inactive” in each case.

Regarding `CC(=O)Nc1cc(F)c(C(=O)O)cc1NC(=O)c1ccc(-c2ccccc2)cc1`, in experiment [1], the inhibition entry is “inactive”. For the same molecule, the IC50 against Sialidase-3 [4] and on Sialidase-4 was at least 5000 µM each time.

Turning to `CCC(CC)C(=O)Nc1cc(C(=O)O)c(F)cc1NC(C)=O`, the inhibition result in experiment [1] and in experiment [2] was “inactive” in each case. Besides, the inhibition in experiment [3] was under 5%.

Turning to `CC(=O)Nc1cc(F)c(C(=O)O)cc1NC(=O)c1ccccc1`, the inhibition result in experiment [1], in experiment [2] and in experiment [3] was “inactive” each time.

As to `CC(=O)Nc1cc(F)c(C(=O)O)cc1NC(C)=O`, the inhibition result in experiment [1] is “inactive”. The inhibition in experiment [2] is 23%; in experiment [3], 8%. Further, the IC50 (as a rule, the point on the concentration scale where inhibition reaches its midpoint) against Sialidase-3 [4] is over 2000 µM.

Molecule `CC(=O)N[C@H]1[C@H]([C@H](O)[C@H](O)CO)OC(C(=O)O)=C[C@@H]1O` [NEU5AC2EN] displayed an IC50 on Sialidase-3 [5] of 60 µM.
